Data reported in ChEMBL document CHEMBL1127347, “Synthesis and biological activity of bile acid-derived HMG-CoA reductase inhibitors. The role of 21-methyl in recognition of HMG-CoA reductase and the ileal bile acid transport system” (J Med Chem, 1994).
pIC50: −log10 of the molar value.

Tests used:
Oryctolagus cuniculus [1] = organism: Oryctolagus cuniculus; assay: (§1) Tested for inhibition of Na+ -dependent [3H]taurocholate uptake into rabbit ileal brush border membrane vesicles; type: functional
Procedure, shortened: (§2)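 Ileal brush border vesicles from male New Zealand white rabbits (4-5 kg), prepared by Mg2+ precipitation and kept in liquid nitrogen. Vesicles (50 μg protein) in 10 mM Tris-Hepes pH 7.4/300 mM mannitol were added to medium at 30 °C containing 50 μM [3H]taurocholate with 100 mM NaCl or 100 mM KCl. Uptake stopped at 60 s with ice-cold stop solution, then filtration and scintillation. Na+-dependent uptake taken as NaCl minus KCl uptake; mean ± SD, 3-10 independent experiments with different membrane preparations.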

Oryctolagus cuniculus [2] = organism: Oryctolagus cuniculus; assay: as §1; type: functional; procedure, shortened: as §2; remark: listed apart in the source
HepG2 = assay: Tested for inhibition of cholesterol biosynthesis in HEP G2 cells; type: functional, cell-based; conditions: Homo sapiens
Procedure, shortened: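 HEP G2 cells seeded at 5×10^4 cells/cm², grown 24 h in RPMI 1640/10% FCS, then 24 h in 10% lipoprotein-deficient serum. Cholesterol isolated by TLC and counted, corrected for recovery of [3H]cholesterol.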

[3] = target: T1, 3-hydroxy-3-methylglutaryl-coenzyme A reductase (Rattus norvegicus, UniProt P51639); assay: Tested for inhibition of rat liver microsomal HMG-CoA reductase
T1 sequence (P51639 whole entry): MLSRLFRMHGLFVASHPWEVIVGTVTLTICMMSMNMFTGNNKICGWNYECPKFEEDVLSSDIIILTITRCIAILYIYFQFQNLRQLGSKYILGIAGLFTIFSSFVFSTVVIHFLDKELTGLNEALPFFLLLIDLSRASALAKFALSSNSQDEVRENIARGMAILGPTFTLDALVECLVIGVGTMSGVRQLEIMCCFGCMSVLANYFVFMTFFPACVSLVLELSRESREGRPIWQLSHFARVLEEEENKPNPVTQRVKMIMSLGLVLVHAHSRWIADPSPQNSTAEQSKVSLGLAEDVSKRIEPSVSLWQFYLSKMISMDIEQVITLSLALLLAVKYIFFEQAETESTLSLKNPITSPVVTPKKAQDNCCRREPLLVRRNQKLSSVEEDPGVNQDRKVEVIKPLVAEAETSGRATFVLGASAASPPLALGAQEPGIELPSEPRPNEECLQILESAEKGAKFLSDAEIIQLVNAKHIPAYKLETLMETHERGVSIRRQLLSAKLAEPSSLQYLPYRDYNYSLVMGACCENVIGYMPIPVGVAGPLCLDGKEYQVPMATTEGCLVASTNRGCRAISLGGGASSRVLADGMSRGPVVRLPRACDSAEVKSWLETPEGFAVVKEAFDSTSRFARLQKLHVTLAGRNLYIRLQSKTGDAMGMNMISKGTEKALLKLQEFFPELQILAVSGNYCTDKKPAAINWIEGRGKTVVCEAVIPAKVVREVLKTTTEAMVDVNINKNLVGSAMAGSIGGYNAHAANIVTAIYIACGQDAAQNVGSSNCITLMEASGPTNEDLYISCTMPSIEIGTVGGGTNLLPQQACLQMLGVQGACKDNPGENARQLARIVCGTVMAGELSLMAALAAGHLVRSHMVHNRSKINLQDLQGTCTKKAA
Procedure, shortened: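 Microsomes came from livers of male Wistar rats (200-220 g) fed 2% cholestyramine for 10 days. Assay at pH 7.4 with 40 μg microsomal protein, NADP, glucose-6-phosphate and G6P dehydrogenase. Mevalonolactone separated on anion-exchange column and counted. Six concentrations in triplicate; IC50 read graphically, mean ± SD of three independent experiments.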

| SMILES | pIC50 (Oryctolagus cuniculus [2]) | pIC50 (HepG2) | pIC50 [3] | IC25 (Oryctolagus cuniculus [1]) [µM] | IC75 (Oryctolagus cuniculus [1]) [µM] |
| --- | --- | --- | --- | --- | --- |
| CC[C@H](C)C(=O)O[C@H]1C[C@@H](C)C=C2C=C[C@H](C)[C@H](CC[C@@H]3C[C@@H](O)CC(=O)O3)[C@H]21 [LOVASTATIN] | < 3.60 | 7.54 | 8.15 | 230 | > 250 |
| CC[C@H](C)C(=O)O[C@H]1C[C@H]2[C@@H](CC[C@@H]3C[C@H](O)CC[C@@]32C)[C@@H]2CCC(CC[C@H]3C[C@@H](O)CC(=O)O3)[C@@]12C (stereo partly specified) | 3.73 | 5.09 | 6.00 | 87 | > 250 |
| CC[C@H](C)C(=O)O[C@H]1C[C@H]2[C@@H](CC[C@@H]3C[C@H](O)CC[C@@]32C)[C@@H]2CCC(CC[C@@H]3C[C@@H](O)CC(=O)O3)[C@@]12C (stereo partly specified) | 3.77 | 5.74 | 6.70 | 87 | > 250 |

The next compounds have a higher pIC50 (Oryctolagus cuniculus [2]) than those just listed; values first:

| pIC50 (Oryctolagus cuniculus [2]) | pIC50 (HepG2) | pIC50 [3] | SMILES | IC25 (Oryctolagus cuniculus [1]) [µM] | IC75 (Oryctolagus cuniculus [1]) [µM] |
| --- | --- | --- | --- | --- | --- |
| 4.04 | 4.26 | 5.15 | CC[C@H](C)C(=O)O[C@H]1C[C@H]2[C@@H](CC[C@@H]3C[C@H](O)CC[C@@]32C)[C@@H]2CCC([C@H](C)C[C@H]3C[C@@H](O)CC(=O)O3)[C@@]12C (stereo partly specified) | 47 | 166 |
| 4.07 | 4.79 | 6.19 | CC[C@H](C)C(=O)O[C@H]1C[C@H]2[C@@H](CC[C@@H]3C[C@H](O)CC[C@@]32C)[C@@H]2CCC([C@H](C)C[C@@H]3C[C@@H](O)CC(=O)O3)[C@@]12C (stereo partly specified) | 37 | 148 |
| 4.08 | – | – | C[C@H](CCC(=O)O)[C@H]1CC[C@H]2[C@@H]3[C@H](O)C[C@@H]4C[C@H](O)CC[C@]4(C)[C@H]3C[C@H](O)[C@]12C [CHOLIC ACID] | 40 | 152 |
| 4.55 | – | – | C[C@H](CCC(=O)NCCS(=O)(=O)O)[C@H]1CC[C@H]2[C@@H]3[C@H](O)C[C@@H]4C[C@H](O)CC[C@]4(C)[C@H]3CC[C@]12C [TAUROCHENODEOXYCHOLATE] | 13 | 61 |
